Screens as filed in PubChem BioAssay.
This is a sample that favours compounds with a hit; in the whole collection about 1.4% have one here.
MsrA act: bovine methionine sulfoxide reductase A activation; activation, % at 10.6 µM; AID 602163; purified bovine MsrA, absorbance read-out; 360,000 tested, 0.3% active; in the data active means activation above about 7.5%
ARFGAP1 inh: rat ARFGAP1 inhibition. Q62848. Arfgap1-stimulated ARF1 GTP hydrolysis, GDP FP detection. inhibition, % at 16.5 µM. 360,000 tested, 0.26% active;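 active means inhibition above a per-plate limit, mean inhibition of low control wells plus 3 SD, cut at about 25% in these data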
Target sequence (Q62848 1-136 limits assumed): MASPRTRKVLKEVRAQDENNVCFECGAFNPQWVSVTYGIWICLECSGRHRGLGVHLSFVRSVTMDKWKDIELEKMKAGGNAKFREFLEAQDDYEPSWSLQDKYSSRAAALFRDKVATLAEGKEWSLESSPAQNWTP
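Repeats: one replicate per compound; assay system: rat Arfgap1 catalytic domain, aa 1-136; times: enzyme reaction 120 min at 25 °C after 20 min preincubation; detection: FP of antibody-bound GDP Alexa 633 tracer, ex 620/em 688 nm; benchmarks: high control wells lacking Arfgap1, low control full reaction with DMSO; reagent: human ARF1(Δ1-17)-GTP substrate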
MsrA inh: bovine MsrA inhibition; purified bovine MsrA, absorbance read-out; inhibition, % at 15.5 µM; 360,000 tested, 0.75% active; AID 651718; in the data active means inhibition above about 4.5%
ASAP1 GAP inh: blocks human ASAP1-stimulated Arf1 GTP hydrolysis. GDP FP detection. inhibition, % at 16.5 µM. 360,000 tested, 0.19% active. AID 624377; in the data active means inhibition above about 25%
Target sequence (Q9ULH1 325-724 limits assumed): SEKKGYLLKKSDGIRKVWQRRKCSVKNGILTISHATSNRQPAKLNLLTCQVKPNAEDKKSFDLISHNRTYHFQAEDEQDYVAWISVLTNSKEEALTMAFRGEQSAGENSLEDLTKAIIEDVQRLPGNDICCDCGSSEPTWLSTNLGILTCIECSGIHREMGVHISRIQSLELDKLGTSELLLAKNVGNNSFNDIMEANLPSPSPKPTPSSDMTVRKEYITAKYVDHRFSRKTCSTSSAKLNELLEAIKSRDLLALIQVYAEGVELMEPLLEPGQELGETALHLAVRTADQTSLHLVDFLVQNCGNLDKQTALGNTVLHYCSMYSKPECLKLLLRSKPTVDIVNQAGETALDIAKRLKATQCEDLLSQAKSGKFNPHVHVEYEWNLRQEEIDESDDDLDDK
ARFGAP1 confirm: rat ARFGAP1 inhibition, confirmed; ARFGAP1-stimulated ARF1 GTP hydrolysis, GDP tracer FP; inhibition, % at 16.5 µM; 890 tested, 30% active; shares compounds with ARFGAP1 inh;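 active means average inhibition over triplicates above the hit cutoff set in the earlier primary screen, cut at about 25% in these data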
Large screens that a line does not name were inactive (follow-up assays come after a bar, where shown).

CCOc1ccc2nc(NC(=O)Cn3cnc4c3c(=O)n(C)c(=O)n4C)sc2c1	ARFGAP1 inh 27 | ARFGAP1 confirm inactive
CN(C)/C=C1\C(=O)N(C)N=C1C(F)(F)F	none
COc1ccc(-n2ccnc2SCC(=O)c2c(N)n(C3CC3)c(=O)[nH]c2=O)cc1	none
Fc1ccc(-c2nc3c4ccccc4ccn3c2Cc2cccc(Cl)c2)cc1	none
C(=N\Nc1nc2ccccc2[nH]1)/c1cccs1	none
COc1cc(C2=NC(CO)(CO)CO2)cc(OC)c1OC	none
CCN1CCN(c2ccc(S(=O)(=O)N3CCCCC3)cc2NC(=O)/C=C/c2ccc([N+](=O)[O-])cc2)CC1	ARFGAP1 inh 42, ASAP1 GAP inh 29 | ARFGAP1 confirm 45
CCOC(=O)Cc1nc(-c2cccc(C(F)(F)F)c2)no1	ARFGAP1 inh 27 | ARFGAP1 confirm inactive
C/C(=N\NC(=O)c1ccc(NS(=O)(=O)c2cccs2)cc1)c1ccccc1	none
Oc1ccc(Cl)cc1-c1cc(-c2ccccc2Cl)[nH]n1	none
CCOC(=O)[C@]12CCC=C1N(Cc1ccc3c(c1)OCO3)C(=O)[C@H](CC(=O)N1CCN(C(=O)c3ccco3)CC1)C2	none
COc1ccc(OCc2nnc(SCC(=O)c3ccccc3)o2)cc1	ARFGAP1 inh 32 | ARFGAP1 confirm inactive
CCC(C)c1ccc(NC(=S)N2CCN(C(=O)C3CCCO3)CC2)cc1 (configuration not stated)	none
COc1ccc(OCc2nnc(SCC(=O)NC3CC4CCC3C4)o2)cc1 (configuration not stated)	none
CC(C)N(C(=O)[C@H]1C[C@H](CC(=O)NCCC2=CCCCC2)C(=O)N2CCc3c([nH]c4ccc(Cl)cc34)[C@]12C)C(C)C	none
COc1[nH]c2ccc(F)cc2c1C(=O)OCC1CCN(CCNS(C)(=O)=O)CC1	ARFGAP1 inh 28 | ARFGAP1 confirm inactive
CC(=O)Nc1cccc(-c2cc(NC=O)c3ncc(-c4ccc(C(C)=O)cc4)n3c2)c1	ARFGAP1 inh 25 | ARFGAP1 confirm inactive
Cc1cc(=O)[nH]c(N/N=C/c2cccs2)n1	none
CN1OC[C@@H]2CN(C(=S)NCCc3ccccc3)[C@H](c3ccc(-n4ccnc4)cc3)C[C@@H]21	none
Cc1ccc2cc(CCNC(=O)C(C)(C)C)c(=O)[nH]c2c1	ARFGAP1 inh 28 | ARFGAP1 confirm inactive
Cc1cc2c(=Cc3ccc(N(C)C)cc3)c3ccccc3n2[n+]1C	none
CC(C)NCCCCOc1ccc(Br)cc1Cl	none
O=C(CSc1nc2c(c(=O)n1-c1ccc(Br)cc1)SCC2)NCc1ccco1	ARFGAP1 inh 29 | ARFGAP1 confirm inactive
COc1ccc2nc(NC(=O)Cn3cnc4ccccc4c3=O)sc2c1	ARFGAP1 inh 27 | ARFGAP1 confirm inactive
CCOc1ccc(CNC(=O)Cn2nc(C)c3c(C)n(-c4ccc(C)cc4)nc3c2=O)cc1	ARFGAP1 inh 34 | ARFGAP1 confirm inactive
CC12CCC(=O)N1C(C(=O)NCCN1C(=O)S/C(=C\c3ccc(OC(F)F)cc3)C1=O)CS2 (configuration not stated)	ARFGAP1 inh 25 | ARFGAP1 confirm inactive
Cc1cccc(S(=O)(=O)NNC(=O)c2cc(-c3ccc(F)cc3)nc3ccccc23)c1	none
COc1cc2cc(C(=O)NC(C)c3cccc4ccccc34)c(N)nc2cc1OC (configuration not stated)	ARFGAP1 inh 25 | ARFGAP1 confirm inactive
Cc1ccccc1-n1c(=O)cc(N2CCc3ccccc32)[nH]c1=O	ARFGAP1 inh 25 | ARFGAP1 confirm inactive
COc1cc(/C=N\NC(=O)CNC(=O)C2COc3ccccc3O2)ccc1O (configuration not stated)	none
COc1ccc(-c2cc(NC=O)c3ncc(-c4ccc(C(C)=O)cc4)n3c2)cn1	ARFGAP1 inh 29 | ARFGAP1 confirm 34
CCCCCc1c(C)nc(N2CCc3ccccc32)[nH]c1=O	ARFGAP1 inh 26 | ARFGAP1 confirm inactive
c1ccc2c(c1)COc1c3ncccc3nn1-2	ARFGAP1 inh active | ARFGAP1 confirm inactive
O=C(CCSc1nnc(-c2ccncc2)o1)Nc1ccccc1Cl	ARFGAP1 inh 29 | ARFGAP1 confirm inactive
CCC(=O)N1CCCC(C)(C(=O)NS(=O)(=O)c2cccs2)C1 (configuration not stated)	none
C[C@@H]1CN([C@@H](C)CO)C(=O)c2cc(Br)cnc2O[C@H]1CN(C)C(=O)Nc1ccc2c(c1)OCO2	none
COc1ccc(Nc2nc(-c3cc4cccc(OC)c4oc3=O)cs2)cc1	none
O=C(CSc1nnc(COc2ccc(Cl)cc2)o1)NC1CC2CCC1C2 (configuration not stated)	ARFGAP1 inh 30 | ARFGAP1 confirm inactive
CCCC(O)(c1ccc(CC)cc1)C(CN1CCOCC1)c1ccccc1 (configuration not stated)	none
CCN1CCN(Cc2ccc(NC(=O)c3cc(NC(=O)C(=O)c4c[nH]c5ccccc45)cc(OC)c3)cc2C(F)(F)F)CC1	ARFGAP1 inh 46 | ARFGAP1 confirm 36
COc1ccc(-c2cc(C(=O)Nc3cccc(S(=O)(=O)NCc4ccco4)c3)c3ccccc3n2)cc1OC	ARFGAP1 inh 26 | ARFGAP1 confirm inactive
CCn1c2ccccc2c2cc(NC(=O)CSc3nnc(-c4cccc(OC)c4)n3N)ccc21	ARFGAP1 inh 31 | ARFGAP1 confirm 26
Cc1ccc(/C=N/NC(=O)c2cccnc2)o1	none
COCCN(C(=O)CSc1nnc(-c2ccc(C)c(C)c2)o1)c1c(N)n(CC(C)C)c(=O)[nH]c1=O	none
O=C1CCN(Cl)C(=O)N1Cl	ARFGAP1 inh 26 | ARFGAP1 confirm inactive
Cn1c(=O)cc(SCC(=O)NCCCN2CCN(c3ccc(F)cc3)CC2)c2ccccc21	ARFGAP1 inh 38 | ARFGAP1 confirm inactive
Cc1ccc(NC(=O)c2cc(=O)[nH]c3ccc(S(=O)(=O)N4CCOCC4)cc23)cc1	none
O=C(Cn1c2ccc(F)cc2c2nc3n(c(=O)c21)CCS3)Nc1ccc(Cl)cc1F	ARFGAP1 inh 42 | ARFGAP1 confirm 57
COc1cc(/C=C/C(=O)Nc2ccc(C(C)=O)cc2)cc(OC)c1OC	none
COc1ccc2nc(/C=N/NC(=O)[C@H](CCSC)NC(=O)OC(C)(C)C)ccc2c1	ARFGAP1 inh 27 | ARFGAP1 confirm inactive
COc1ccc(C(=O)Nc2ccc(N3CCCC3)cc2)cc1	ARFGAP1 inh 25 | ARFGAP1 confirm 87
O=C(Cc1ccc(NC(=O)C2CCN(C(=O)CCc3ccccc3)CC2)cc1)Nc1ccc(C(=O)N2CCOCC2)cc1	none
C=C(C)COc1ccc(-c2[nH]ncc2-c2ccc(OC)cc2)c(O)c1	ARFGAP1 inh 26 | ARFGAP1 confirm inactive
CCN(CC)c1ccc(/C=N/O)cc1	none
Cc1ccc2nc(N3C(=O)C(O)=C(C(=O)c4ccc(C)o4)C3c3cccc(O)c3)sc2c1 (configuration not stated)	ARFGAP1 inh 34 | ARFGAP1 confirm 52
COc1ccc(S(=O)(=O)NCc2cccnc2)cc1NC(=O)c1ccc(Cl)cc1	ARFGAP1 inh 25 | ARFGAP1 confirm inactive
